Experimental data of several laboratories.
Target: Delta-type opioid receptor (OPRD1, Homo sapiens, UniProt P41143)

| Structure (SMILES) | test | test system | conditions | quantity | value |
| --- | --- | --- | --- | --- | --- |
| CCN(CC)CCCC[C@H](NC(=O)[C@H](CC(C)C)NC(=O)[C@H](C)NC(=O)[C@H](Cc1ccccc1)NC(=O)c1ccc(C(C)(C)C)cc1)C(=O)N[C@@H](CO)C(=O)OC | ligand displacement, radioligand |  | 10 µM | remaining binding | 71.4% |
| CC1(C)SSC(C)(C)[C@@H](NC(=O)[C@@H](N)Cc2ccc(O)cc2)C(=O)NCC(=O)N[C@@H](Cc2ccccc2)C(=O)N2CCN(CC2)C(=O)[C@H](Cc2ccccc2)NC(=O)CNC(=O)[C@@H]1NC(=O)[C@@H](N)Cc1ccc(O)cc1 | cAMP, agonist, luciferase | HEK293 |  | Emax | 206% |
| Clc1ccc2c(C3CCN(CCc4c[nH]c5ccccc45)CC3)c[nH]c2c1 | ligand displacement, radioligand |  | 10 µM | inhibition | 35% |
| C[C@H](C(=O)N[C@H]1COc2ccccc2[C@@H]1S(C)(=O)=O)c1ccc(F)cc1 | ligand displacement |  | 10 µM | inhibition | 1% |
| CC(C)N1CCC[C@H]1CNC(=O)c1cn(C2CCCC2)c(=O)c2c1c1ccccc1n2C | ligand displacement, radioligand |  | 10 µM | inhibition | 6% |
| O=C(c1ccc(F)cc1)N1CC(COc2ccc(Br)cc2)(C(=O)O)C1 | cell-free assay |  | 10 µM | inhibition | -5.22% |
| CC[C@@H]1CN2CC[C@@]3(O)C(=Nc4cccc(-c5ccoc5)c43)[C@@H]2C[C@@H]1/C(=C\OC)C(=O)OC | β-arrestin recruitment, agonist |  |  | Emax | > 100% |
| Nc1ncc(-c2nc(N3CCOCC3)nc(N3CCOCC3)n2)c(C(F)F)n1 | cell-free assay, radioligand |  | 10 µM | remaining signal | 103% |
| CC[C@@H]1CN2CC[C@@]3(O)C(=Nc4cccc(-c5ccccc5)c43)[C@@H]2C[C@@H]1/C(=C\OC)C(=O)OC | β-arrestin recruitment, agonist |  |  | Emax | > 100% |
| Cc1cc(Nc2nccc(C)n2)cc(-c2cnc([C@@]3(O)CC[C@H](C(=O)O)C(C)(C)C3)s2)c1 | ligand displacement |  | 10 µM | inhibition | 12.8% |
| c1ccc(C(NCCNC(c2ccccc2)c2ccccc2)c2ccccc2)cc1 | ligand displacement |  | 10 µM | inhibition | 81% |
| COCc1c(-c2cc3cc(C)cc(OC)c3s2)c2c(N)ncnn2c1CN1CCNC(=O)C1 | ligand displacement, radioligand |  | 10 µM | inhibition | 16% |
